The target of series [1] is T1, Probable G-protein coupled receptor 142 (Homo sapiens, UniProt Q7Z601).
T1 sequence (Q7Z601 whole entry): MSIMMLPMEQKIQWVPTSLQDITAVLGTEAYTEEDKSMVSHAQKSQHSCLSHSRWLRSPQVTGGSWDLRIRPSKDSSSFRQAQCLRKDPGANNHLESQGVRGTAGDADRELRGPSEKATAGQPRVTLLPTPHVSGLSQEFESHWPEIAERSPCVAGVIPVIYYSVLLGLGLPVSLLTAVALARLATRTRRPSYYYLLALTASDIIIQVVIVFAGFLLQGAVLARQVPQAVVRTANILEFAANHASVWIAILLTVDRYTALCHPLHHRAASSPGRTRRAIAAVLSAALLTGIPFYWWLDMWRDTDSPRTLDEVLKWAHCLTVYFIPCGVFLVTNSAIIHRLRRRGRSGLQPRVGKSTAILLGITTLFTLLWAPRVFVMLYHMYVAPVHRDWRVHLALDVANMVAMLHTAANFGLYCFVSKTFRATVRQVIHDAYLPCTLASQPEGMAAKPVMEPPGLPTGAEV
Briefly: Agonist activity at human GPR142 expressed in HEK293 cells assessed as inositol phosphate accumulation using [3H]-inositol after 1 hr by scintillation counting. The format is functional, cell-based. Summed up: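 HEK293 cells plated at 25,000/well, next day (80–90% confluent) transfected with 100 ng receptor plasmid per well by Lipofectamine; after 6 h switched to inositol-free DMEM/10% dialyzed FCS with 1 µCi/mL [3H]-inositol overnight. Washed in HBSS, then compound dilutions (DMSO) in HBSS/0.01% BSA plus 10 mM LiCl, 37 °C, 1 h. Lysed in ice-cold 20 mM formic acid, 4 °C 5 h, then yttrium silicate SPA beads, scintillation counting. Emax as % of maximal response to 10 mM tryptophan.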

Series [2] deals with T2, Probable G-protein coupled receptor 142 (Homo sapiens) (UniProt Q7Z601).
T2 sequence (whole entry): T1 sequence (Q7Z601 whole entry)
Nature of the series: Agonist activity at human GPR142 expressed in HEK293 cells assessed as inositol phosphate accumulation using [3H]-inositol after 1 hr by scintillation counting relative to tryptophan. The format is functional, cell-based. In a few lines:
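HEK293 cells on poly-D-lysine were transfected next day with 100 ng receptor plasmid/well, then labelled overnight with 1 µCi/mL [3H]-inositol in inositol-free DMEM/10% dialyzed FCS. Cells got graded compound in HBSS/0.01% BSA with 10 mM LiCl for 1 h at 37 °C. They were lysed in ice-cold 20 mM formic acid and counted with yttrium silicate SPA beads. EC50 given; Emax as % of maximal tryptophan response at 10 mM.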

In series [3] the target is T1, Probable G-protein coupled receptor 142. Briefly: Agonist activity at human GPR142 expressed in HEK293 cells assessed as inositol phosphate accumulation using [3H]-inositol after 1 hr by scintillation counting in presence of human serum. The format is functional, cell-based. Summed up:
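Same transfected HEK293 [3H]-inositol IP accumulation protocol as buffer assay, but compound incubation (10 mM LiCl, 37 °C, 1 h) run in 100% human serum instead of HBSS/0.01% BSA. Formic acid lysis, SPA bead scintillation read-out. Emax expressed as % of maximal 10 mM tryptophan response.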

The target in series [4] is CYP3A4 (Homo sapiens, UniProt P08684). Nature of the series: Inhibition of CYP3A4 at 3 uM. The class given is ADME.
CYP3A4, sequence (P08684 whole entry): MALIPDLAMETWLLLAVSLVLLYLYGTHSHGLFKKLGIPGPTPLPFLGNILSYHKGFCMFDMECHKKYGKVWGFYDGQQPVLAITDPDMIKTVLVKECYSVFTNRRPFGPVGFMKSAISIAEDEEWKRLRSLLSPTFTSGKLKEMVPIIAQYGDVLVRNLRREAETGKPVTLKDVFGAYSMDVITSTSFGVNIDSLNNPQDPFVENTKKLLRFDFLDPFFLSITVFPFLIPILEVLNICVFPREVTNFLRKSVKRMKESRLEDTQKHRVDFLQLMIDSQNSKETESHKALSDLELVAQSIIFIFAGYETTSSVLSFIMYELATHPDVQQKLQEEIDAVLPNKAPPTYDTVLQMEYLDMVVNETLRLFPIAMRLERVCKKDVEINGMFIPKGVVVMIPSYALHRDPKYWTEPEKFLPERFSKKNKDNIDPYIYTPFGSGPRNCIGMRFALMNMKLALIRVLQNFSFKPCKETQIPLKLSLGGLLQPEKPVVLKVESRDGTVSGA
Series [5] deals with CYP2D6 (Homo sapiens, UniProt P10635). Briefly: Inhibition of CYP2D6 at 3 uM. The format is ADME.
CYP2D6, sequence (P10635 whole entry): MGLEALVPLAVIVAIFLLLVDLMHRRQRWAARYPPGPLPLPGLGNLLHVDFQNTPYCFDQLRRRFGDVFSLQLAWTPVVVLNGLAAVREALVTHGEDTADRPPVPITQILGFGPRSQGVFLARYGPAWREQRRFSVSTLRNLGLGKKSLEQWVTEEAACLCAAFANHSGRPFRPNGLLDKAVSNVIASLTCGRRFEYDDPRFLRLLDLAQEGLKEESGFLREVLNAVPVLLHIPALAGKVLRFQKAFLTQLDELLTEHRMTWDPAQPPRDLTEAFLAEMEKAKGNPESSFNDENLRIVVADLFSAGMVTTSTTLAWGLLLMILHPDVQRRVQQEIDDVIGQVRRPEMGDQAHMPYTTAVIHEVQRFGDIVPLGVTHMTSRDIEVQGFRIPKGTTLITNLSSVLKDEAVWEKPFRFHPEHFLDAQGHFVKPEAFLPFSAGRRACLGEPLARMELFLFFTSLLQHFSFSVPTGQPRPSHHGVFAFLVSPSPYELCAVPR
Series [6] addresses T3, Probable G-protein coupled receptor 142 (Mus musculus, UniProt Q7TQN9).
T3 sequence (Q7TQN9 whole entry): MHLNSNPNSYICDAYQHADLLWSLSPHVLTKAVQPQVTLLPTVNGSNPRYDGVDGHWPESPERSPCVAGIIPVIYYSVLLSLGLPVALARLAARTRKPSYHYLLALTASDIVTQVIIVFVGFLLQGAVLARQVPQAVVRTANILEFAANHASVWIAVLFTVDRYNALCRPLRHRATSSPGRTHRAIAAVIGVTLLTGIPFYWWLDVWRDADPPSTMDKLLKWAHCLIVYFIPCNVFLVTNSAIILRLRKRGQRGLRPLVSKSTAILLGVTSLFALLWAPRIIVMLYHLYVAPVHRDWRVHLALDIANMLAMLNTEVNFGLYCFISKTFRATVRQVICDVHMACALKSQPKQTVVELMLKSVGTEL
Nature of the series: Agonist activity at mouse GPR142 assessed as inositol phosphate accumulation. The format is functional.

Series [7] is described as follows: Induction of insulin secretion in mouse pancreatic islets in presence of 16.7 mM of glucose. Particulars: Pancreatic islet. The class given is functional. Summed up: (§1)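 Isolated mouse islets stimulated in 16.7 mM glucose with 0.625% HSA and 1% DMSO; insulin secretion measured, Emax reported as percentage.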
A short description of series [8]: Induction of insulin secretion in mouse pancreatic islets in presence of 16.7 mM of glucose relative to control. The class given is functional. Particulars: Pancreatic islet. In a few lines:
as §1

In series [9] the target is T2, Probable G-protein coupled receptor 142 (Homo sapiens). Nature of the series: Agonist activity at human GPR142 expressed in HEK293 cells assessed as inositol phosphate accumulation using [3H]-inositol after 1 hr by scintillation counting in presence of human serum relative to tryptophan. The class given is functional, cell-based. Summed up: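 Transiently transfected HEK293 cells were labelled overnight with 1 µCi/mL tritiated inositol, then given graded compound in 100% human serum (in place of HBSS/0.01% BSA) with 10 mM LiCl for 1 h at 37 °C. Lysis was in ice-cold 20 mM formic acid, with SPA-bead scintillation read-out. EC50 given; Emax as % of maximal tryptophan response.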

Bounds are passed on as bounds.

The EC50 is the concentration needed to bring the measured effect to its halfway point. By Emax is commonly meant the size of the effect at its maximum, as opposed to the concentration needed. For the molecule `O=C(Nc1cc(-c2ccncc2)c[nH]c1=O)[C@H](Cc1ccccc1)NCC1CC1`, in [1], the EC50 was determined as 0.76 µM. Besides, in [2], the Emax worked out at 106%.
Take `COc1cc(NC(=O)[C@H](Cc2ccccc2)NCc2cscn2)cc(-c2ccncc2)c1`: the figures for the EC50 in [3] and in series [1] were 0.81 µM and 0.053 µM, respectively.
In the case of `NCC(=O)Nc1cc(-c2ccncc2)c[nH]c1=O`, in series [1], the EC50 is more than 33 µM.
The inhibition is the change of the read-out against control, counted positive when it falls. The low end stands for a weak effect, the high end for a strong effect. With `Cc1cc(-c2cccc(NC(=O)[C@H](Cc3ccccc3)NCc3cscn3)c2)ccn1`, the inhibition at 3 µM in series [4] is 63%; in series [5] it was 74%. Further, the concentration for a half-maximal effect (EC50) in [1] is 0.052 µM.
In the case of `O=C(CCc1ccccc1)Nc1cc(-c2ccncc2)c[nH]c1=O`, in series [1], the EC50 was more than 33 µM.
On to `O=C(Nc1cc(-c2ccncc2)c[nH]c1=O)[C@H](Cc1ccccc1)NCCc1ccccc1`, for which, in series [1], the EC50 was determined as 0.78 µM. Besides, the Emax in series [2] was 67%.
Consider `N#Cc1ccc(C[C@H](N)C(=O)Nc2cc(-c3ccncc3)c[nH]c2=O)cc1`, for which the EC50 in series [1] came to 4.6 µM. Besides, the Emax in [2] stood at 79%.
The matching figures for `N[C@H](Cc1ccccc1)C(=O)Nc1cc(-c2ccncc2)c[nH]c1=O`: 13 µM and 93%.
With `N[C@@H](Cc1ccc(Cl)cc1)C(=O)Nc1cc(-c2ccncc2)c[nH]c1=O`, the EC50 in [1] turned out to be 3.8 µM. Besides, the Emax in [2] stood at 105%.
As to `O=C(Nc1ccccc1)[C@H](Cc1ccccc1)NCc1cscn1`, the inhibition at 3 µM in series [4] turned out to be 24%; in [5], 36%. The EC50 in series [1] came out at 3.3 µM.
For `O=C(Nc1cccc(-c2cc[nH]n2)c1)[C@H](Cc1ccccc1)NCc1cscn1` the same measures were 59%, 36% and 0.067 µM.
`COc1ccc(-c2ccncc2)cc1NC(=O)[C@H](Cc1ccccc1)NCc1cscn1`: the figures for the EC50 in series [3] and in series [1] were 1 µM and 0.089 µM, respectively.
With `Cn1ccc(-c2cccc(NC(=O)[C@H](Cc3ccccc3)NCc3cscn3)c2)n1`, the inhibition at 3 µM in series [4] is 30%; in [5], 12%. Further, in series [1], the EC50 turned out to be 1.9 µM.
Take `O=C(Nc1nccc(-c2ccncc2)n1)[C@H](Cc1ccccc1)NCc1cscn1`: the results for the EC50 in series [3] and in [1] were 0.29 µM and 0.36 µM, respectively.
With `O=C(Nc1cccc(-c2ccccc2)c1)[C@H](Cc1ccccc1)NCc1cscn1`, the inhibition at 3 µM in series [4] worked out at 57%; in series [5] it was 46%. Also, in series [1], the EC50 is 0.64 µM.
For `Nc1cc(-c2cccc(NC(=O)[C@H](Cc3ccccc3)NCc3cscn3)c2)ccn1` the same measures were 38%, 42% and 0.21 µM.
Consider `COc1ccc(NC(=O)[C@H](Cc2ccccc2)NCc2cscn2)cc1-c1ccncc1`, for which the EC50 in [3] amounted to 0.98 µM; in [1] it was 0.24 µM.
With `O=C(Nc1cc(-c2ccncc2)c[nH]c1=O)[C@H](Cc1ccccc1)NCc1ccccc1`, the EC50 in series [1] came out at 0.83 µM. Besides, the Emax in series [2] came out at 97%.
`Cn1cc(-c2c[nH]c(=O)c(NC(=O)[C@H](Cc3ccccc3)NCc3cscn3)c2)cn1`: the inhibition at 3 µM in series [4] is 24%; in series [5] it was 21%. Besides, the EC50 in [1] was 0.23 µM.
As to `N[C@@H](Cc1ccccc1)C(=O)Nc1cc(-c2ccncc2)c[nH]c1=O`, the EC50 in series [6] came to 1.4 µM; in series [1], 4.8 µM. Also, the Emax in [2] amounted to 115%.
With `N[C@@H](Cc1ccc(F)cc1)C(=O)Nc1cc(-c2ccncc2)c[nH]c1=O`, the EC50 in series [1] came out at 4.2 µM. The Emax in [2] came out at 102%.
The matching figures for `Cc1ccc(C[C@H](N)C(=O)Nc2cc(-c3ccncc3)c[nH]c2=O)cc1`: 6.6 µM and 73%.
As for `Cn1cc(-c2cccc(NC(=O)[C@H](Cc3ccccc3)NCc3cscn3)c2)cn1`, the inhibition at 3 µM in series [4] was found to be 36%; in series [5], 42%. Besides, the EC50 in series [1] is 0.18 µM.
As to `N[C@@H](Cc1cccc(Cl)c1)C(=O)Nc1cc(-c2ccncc2)c[nH]c1=O`, in [1], the EC50 is more than 33 µM. Moreover, in [2], the Emax worked out at 50%.
The matching figures for `COc1ccc(C[C@H](N)C(=O)Nc2cc(-c3ccncc3)c[nH]c2=O)cc1`: 25 µM and 40%.
Regarding `O=C(Nc1cc(-c2ccncc2)c[nH]c1=O)[C@H](Cc1ccccc1)NCc1cscn1`, the EC50 came out at 2.7 µM in series [7], 0.5 µM in [3] and 0.093 µM in series [1]. Besides, the inhibition at 3 µM in series [4] was determined as 97%; in series [5], 95%. The figures for the Emax in series [8], in [2] and in series [9] were 88%, 120% and 100%, respectively.
`N[C@@H](Cc1ccccc1Cl)C(=O)Nc1cc(-c2ccncc2)c[nH]c1=O`: in series [1], the EC50 was more than 33 µM. Besides, the Emax in series [2] turned out to be 42%.
For the molecule `O=C(Nc1cccc(-c2cn[nH]c2)c1)[C@H](Cc1ccccc1)NCc1cscn1`, the results for the inhibition at 3 µM in [4] and in series [5] were 82% and 90%, respectively. Further, the EC50 in series [1] was 0.18 µM.
For the molecule `CC(=O)N[C@@H](Cc1ccccc1)C(=O)Nc1cc(-c2ccncc2)c[nH]c1=O`, the EC50 in series [1] is more than 33 µM.
Turning to `N[C@@H](CC1CCCCC1)C(=O)Nc1cc(-c2ccncc2)c[nH]c1=O`, in series [1], the EC50 is more than 33 µM. The Emax in series [2] is 30%.
Consider `O=C(Nc1cc(-c2ccn[nH]2)c[nH]c1=O)[C@H](Cc1ccccc1)NCc1cscn1`, for which the values for the inhibition at 3 µM in series [4] and in series [5] were 18% and 29%, respectively. In series [1], the EC50 is 0.2 µM.
With `N[C@H](C(=O)Nc1cc(-c2ccncc2)c[nH]c1=O)c1ccccc1`, the concentration for a half-maximal effect (EC50) in series [1] is more than 33 µM.
Take `O=C(Nc1cccc(-c2ccncc2)c1)[C@H](Cc1ccccc1)NCc1cscn1`: the inhibition at 3 µM in series [4] was determined as 97%; in series [5], 95%. Also, the EC50 in series [3] was 0.97 µM; in series [1], 0.067 µM.

For the origin of these results see ChEMBL document CHEMBL2069182, “Discovery and optimization of a novel series of GPR142 agonists for the treatment of type 2 diabetes mellitus” (Bioorg Med Chem Lett, 2012).
